In brackets after ≈: the same amount, converted by molar mass. Activity calls are given as the source filed them. The calls are words filed in the database; no cut-off is given here.

The results in this text go back to ChEMBL document CHEMBL1156637, “Bioactive 5alpha-pregnane-type steroidal alkaloids from Sarcococca hookeriana” (J Nat Prod, 2008).

One assay has as its target Acetylcholinesterase (Homo sapiens, UniProt P22303). Put plainly: Inhibition of acetylcholinesterase.
The next assay has as its target Cholinesterase (Homo sapiens, UniProt P06276). Put plainly: Inhibition of butyrylcholinesterase. An outline of the steps:
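In vitro enzyme inhibition assay, reported as IC50 with the standard error of the mean from five assays.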

Assay [1] relates to Bacillus subtilis. Put plainly: Antibacterial activity against Bacillus subtilis assessed as zone of inhibition at 1.0 mg/mL by agar well diffusion method. The format is functional. The conditions noted are these: read-out: IZ. An outline of the steps:
(§1)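 Agar well diffusion with pure compounds loaded into wells at 1.0 mg/mL. Zone of inhibition read in mm. Ampicillin is the reference for Gram-positive strains and gentamicin for Gram-negative strains.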
Background: A growth-free zone around the sample is the usual read-out of agar diffusion tests.

Assay [2] has as its system Micrococcus luteus. Put plainly: Antibacterial activity against Micrococcus luteus assessed as zone of inhibition at 1.0 mg/mL by agar well diffusion method. Format: functional. Conditions: for zone of inhibition at 1000 µg/mL: read-out: IZ. The essentials:
as §1

Assay [3] deals with Enterococcus faecalis. Put plainly: Antibacterial activity against Streptococcus faecalis assessed as zone of inhibition at 1.0 mg/mL by agar well diffusion method. The conditions noted are these: for zone of inhibition at 1000 µg/mL: read-out: IZ. The format is functional. An outline of the steps:
as §1

Assay [4] deals with Pseudomonas. Put plainly: Antibacterial activity against Pseudomonas pallida assessed as zone of inhibition at 1.0 mg/mL by agar well diffusion method. Format: functional. The conditions noted are these: for zone of inhibition at 1000 µg/mL: read-out: IZ. The essentials: as §1
For assay [5], the system named is Bacillus subtilis. Put plainly: Antibacterial activity against Bacillus subtilis by agar well diffusion method. The format is functional.
The test system of assay [6] is Micrococcus luteus. Put plainly: Antibacterial activity against Micrococcus luteus by agar well diffusion method. Format: functional.
The subject of assay [7] is Pseudomonas. Put plainly: Antibacterial activity against Pseudomonas pallida by agar well diffusion method. Format: functional.
In the next assay the test system is Leishmania major. Put plainly: Antileishmanial activity against Leishmania major. Format: functional, organism-based.
Assay [8] concerns Bacillus subtilis. Put plainly: Antibacterial activity against Bacillus subtilis assessed as zone of inhibition at 0.25 mg/mL by agar well diffusion method. The format is functional. Conditions: read-out: IZ. An outline of the steps: (§2)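 Reference antibiotic (ampicillin for these Gram-positive strains) tested by agar well diffusion at 0.25 mg/mL. Inhibition zone diameter recorded in mm.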

The test system of assay [9] is Micrococcus luteus. Put plainly: Antibacterial activity against Micrococcus luteus assessed as zone of inhibition at 0.25 mg/mL by agar well diffusion method. The format is functional. The conditions noted are these: read-out: IZ. An outline of the steps:
as §2

For assay [10], the system named is Enterococcus faecalis. Put plainly: Antibacterial activity against Streptococcus faecalis assessed as zone of inhibition at 0.25 mg/mL by agar well diffusion method. Format: functional. Conditions: read-out: IZ. The essentials:
as §2

Sequence of Acetylcholinesterase (P22303 whole entry): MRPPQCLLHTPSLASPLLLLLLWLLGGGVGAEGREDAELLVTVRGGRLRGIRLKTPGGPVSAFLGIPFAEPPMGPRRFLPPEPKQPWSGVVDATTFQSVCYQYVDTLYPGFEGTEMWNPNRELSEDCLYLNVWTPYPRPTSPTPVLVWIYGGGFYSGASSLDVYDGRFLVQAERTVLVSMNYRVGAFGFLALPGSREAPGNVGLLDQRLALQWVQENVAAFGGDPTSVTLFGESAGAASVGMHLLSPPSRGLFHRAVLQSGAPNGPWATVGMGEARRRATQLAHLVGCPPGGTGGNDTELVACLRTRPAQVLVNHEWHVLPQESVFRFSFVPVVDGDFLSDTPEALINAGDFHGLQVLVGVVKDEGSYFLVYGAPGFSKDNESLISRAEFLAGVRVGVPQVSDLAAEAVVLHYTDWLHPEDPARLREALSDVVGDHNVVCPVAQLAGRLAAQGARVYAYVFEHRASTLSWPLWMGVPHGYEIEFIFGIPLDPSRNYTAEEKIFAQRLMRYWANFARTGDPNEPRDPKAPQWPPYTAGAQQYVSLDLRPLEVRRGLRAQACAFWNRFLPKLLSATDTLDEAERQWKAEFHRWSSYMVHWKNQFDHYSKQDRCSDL
Sequence of Cholinesterase (P06276 whole entry): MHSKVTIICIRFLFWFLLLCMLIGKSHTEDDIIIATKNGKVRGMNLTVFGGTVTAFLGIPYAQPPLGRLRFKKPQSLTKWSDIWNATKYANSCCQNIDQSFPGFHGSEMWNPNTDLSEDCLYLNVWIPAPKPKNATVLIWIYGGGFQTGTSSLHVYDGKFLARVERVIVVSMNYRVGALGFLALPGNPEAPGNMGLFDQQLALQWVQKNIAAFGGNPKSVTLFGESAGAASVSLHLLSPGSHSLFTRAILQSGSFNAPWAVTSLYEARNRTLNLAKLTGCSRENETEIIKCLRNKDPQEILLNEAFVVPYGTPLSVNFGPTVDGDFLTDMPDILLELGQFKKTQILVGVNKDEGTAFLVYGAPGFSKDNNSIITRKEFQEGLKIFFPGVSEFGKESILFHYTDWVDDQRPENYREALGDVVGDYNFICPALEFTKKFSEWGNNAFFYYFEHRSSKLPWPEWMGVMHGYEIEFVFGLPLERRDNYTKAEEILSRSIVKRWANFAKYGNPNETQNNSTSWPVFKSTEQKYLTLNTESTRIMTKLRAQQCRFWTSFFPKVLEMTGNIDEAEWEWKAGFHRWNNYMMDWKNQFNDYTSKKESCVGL

By IC50 is commonly meant the concentration needed to halve the response being measured. Lower therefore signals inhibition by little substance. For orientation: MIC means the lowest concentration found to suppress growth. `C[C@@H]([C@H]1CC[C@H]2[C@@H]3CC[C@H]4C[C@@H](N(C)C)CC[C@]4(C)[C@H]3CC[C@]12C)N(C)C`: the IC50 at Acetylcholinesterase was found to be 22.1 µM; at Cholinesterase, 1.6 µM. The zone of inhibition at 1000 µg/mL in the assay on Bacillus subtilis [1] turned out to be 19 mm; with Micrococcus luteus [2] it was 11 mm; in the assay with Enterococcus faecalis [3], 8 mm; with Pseudomonas [4] it was 14.5 mm. Further, the MIC in the assay on Bacillus subtilis [5] was 83.5 µM (≈ 31.3 µg/mL); in the assay on Micrococcus luteus [6], 167 µM (≈ 62.6 µg/mL); with Pseudomonas [7], 167 µM (≈ 62.6 µg/mL).

For the compound `CN[C@@H](C)[C@H]1CC[C@H]2[C@@H]3CC=C4C(=O)[C@@H](NC(=O)C=C(C)C)CC[C@]4(C)[C@H]3CC[C@]12C`, the IC50 on Acetylcholinesterase is 9.9 µM; on Cholinesterase, 0.6 µM. In addition, the zone of inhibition at 1000 µg/mL in the assay on Bacillus subtilis [1] came out at 9 mm. The result with Micrococcus luteus [2], with Enterococcus faecalis [3] and with Pseudomonas [4] was inactive. Besides, the MIC in the assay with Bacillus subtilis [5] was determined as 568 µM (≈ 242 µg/mL).

In the assay on Leishmania major, `C/C=C(\C)C(=O)NC1=CC[C@@]2(C)C(=CC[C@H]3[C@@H]4CC[C@H]([C@H](C)NC)[C@@]4(C)CC[C@@H]32)C1=O` had an IC50 of 21.3 µM. Also, the zone of inhibition at 1000 µg/mL with Bacillus subtilis [1] came out at 20 mm; in the assay with Micrococcus luteus [2], 12.5 mm; in the assay on Enterococcus faecalis [3] it was 10 mm; with Pseudomonas [4] it was 16.5 mm. In addition, the results for the minimum inhibitory concentration (MIC) in the assay with Bacillus subtilis [5], in the assay on Micrococcus luteus [6] and in the assay on Pseudomonas [7] were 35.6 µM (≈ 15.1 µg/mL), 143 µM (≈ 60.6 µg/mL) and 35.6 µM (≈ 15.1 µg/mL), respectively.

As to `C[C@@H]1[C@H](O)[C@@H](C)/C=C/C=C/C=C/C=C/C=C/C=C/C=C/[C@H](O[C@@H]2O[C@H](C)[C@@H](O)[C@H](N)[C@@H]2O)C[C@@H]2O[C@](O)(C[C@@H](O)C[C@@H](O)[C@H](O)CC[C@@H](O)C[C@@H](O)CC(=O)O[C@H]1C)C[C@H](O)[C@H]2C(=O)O` [AMPHOTERICIN B], the 50% inhibitory concentration (IC50) with Leishmania major stood at 0.5 µM.

As to `CC1(C)S[C@@H]2[C@H](NC(=O)[C@H](N)c3ccccc3)C(=O)N2[C@H]1C(=O)O` [AMPICILLIN], the zone of inhibition at 250 µg/mL was found to be 29 mm with Bacillus subtilis [8], 26 mm in the assay on Micrococcus luteus [9] and 25 mm in the assay on Enterococcus faecalis [10]. Further, the MIC against Bacillus subtilis [5] was found to be 89.7 µM (≈ 31.3 µg/mL); in the assay with Micrococcus luteus [6], 5.6 µM (≈ 1.96 µg/mL).

On to `C[C@@H]([C@H]1CC[C@H]2[C@@H]3CC[C@H]4C[C@@H](N)CC[C@]4(C)[C@H]3CC[C@]12C)N(C)C` [CHONEMORPHINE], for which the results for the IC50 against Acetylcholinesterase and on Cholinesterase were 28 µM and 0.5 µM, respectively. The zone of inhibition at 1000 µg/mL turned out to be 16.5 mm in the assay with Bacillus subtilis [1], 11.5 mm in the assay on Micrococcus luteus [2], 10 mm with Enterococcus faecalis [3] and 14 mm in the assay with Pseudomonas [4]. Besides, the results for the MIC with Bacillus subtilis [5], against Micrococcus luteus [6] and against Pseudomonas [7] were 90.3 µM (≈ 31.3 µg/mL), 90.3 µM (≈ 31.3 µg/mL) and 181 µM (≈ 62.6 µg/mL), respectively.

For the compound `C[C@@H]([C@H]1CC[C@H]2[C@@H]3CC[C@H]4C(=O)C(NC=O)=CC[C@]4(C)[C@H]3CC[C@]12C)N(C)C` [HOOKERIANAMIDE H], inhibition in the assay with Leishmania major was half-maximal at 22.4 µM (IC50). In addition, the zone of inhibition at 1000 µg/mL in the assay with Bacillus subtilis [1] was found to be 11.5 mm; with Micrococcus luteus [2], 11 mm. Besides, the outcome in the assay on Enterococcus faecalis [3] and in the assay with Pseudomonas [4] was inactive. In addition, the minimal inhibitory concentration (MIC) with Bacillus subtilis [5] and in the assay on Micrococcus luteus [6] was 324 µM (≈ 125 µg/mL) in each case.

For `CN[C@@H](C)[C@H]1CC[C@H]2[C@@H]3CC[C@H]4C[C@@H](N(C)C(=O)c5ccccc5)CC[C@]4(C)[C@H]3CC[C@]12C` [HOOKERIANAMIDE I], the IC50 in the assay on Leishmania major was found to be 8.8 µM. In addition, the zone of inhibition at 1000 µg/mL in the assay on Bacillus subtilis [1] is 17.5 mm; in the assay with Micrococcus luteus [2], 18 mm; in the assay with Enterococcus faecalis [3] it was 8 mm; in the assay with Pseudomonas [4] it was 18.5 mm. Besides, the values for the MIC against Bacillus subtilis [5], in the assay on Micrococcus luteus [6] and in the assay on Pseudomonas [7] were 69.4 µM (≈ 31.3 µg/mL), 34.7 µM (≈ 15.6 µg/mL) and 69.4 µM (≈ 31.3 µg/mL), respectively.

Turning to `CC(C)=CC(=O)N[C@H]1CC[C@@]2(C)[C@@H](CC[C@@H]3[C@@H]2CC[C@]2(C)C([C@H](C)N(C)C)=CC[C@@H]32)[C@H]1O` [HOOKERIANAMIDE J], the IC50 at Acetylcholinesterase was determined as 48.5 µM; against Cholinesterase it was 0.8 µM; in the assay on Leishmania major, 11.3 µM. Also, the values for the zone of inhibition at 1000 µg/mL in the assay on Bacillus subtilis [1] and with Pseudomonas [4] were 15 mm and 12 mm, respectively. The outcome in the assay with Micrococcus luteus [2] and in the assay on Enterococcus faecalis [3] was inactive. Further, the values for the minimal inhibitory concentration (MIC) in the assay on Bacillus subtilis [5] and in the assay on Pseudomonas [7] were 141 µM (≈ 62.6 µg/mL) and 70.7 µM (≈ 31.3 µg/mL), respectively.

`C[C@@H]([C@H]1CC=C2[C@@H]3CCC4=C[C@@H](N(C)C)CC[C@]4(C)[C@H]3CC[C@@]21C)N(C)C` [HOOKERIANAMIDE K]: the IC50 is 24.2 µM against Acetylcholinesterase, 4 µM against Cholinesterase and 6.8 µM in the assay with Leishmania major. Besides, the zone of inhibition at 1000 µg/mL in the assay on Bacillus subtilis [1] was determined as 13 mm; in the assay on Micrococcus luteus [2], 9.5 mm; in the assay with Enterococcus faecalis [3] it was 10 mm; in the assay with Pseudomonas [4], 10.5 mm. Moreover, the results for the minimal inhibitory concentration (MIC) in the assay with Bacillus subtilis [5], against Micrococcus luteus [6] and in the assay on Pseudomonas [7] were 338 µM (≈ 125 µg/mL), 651 µM (≈ 241 µg/mL) and 169 µM (≈ 62.6 µg/mL), respectively.

On to `N=C(N)c1ccc(OCCCCCOc2ccc(C(=N)N)cc2)cc1` [PENTAMIDINE], for which, in the assay on Leishmania major, the IC50 came out at 7.5 µM.

As to `C/C=C(\C)C(=O)N[C@H]1CC[C@]2(C)[C@H]3CC[C@]4(C)[C@@H]([C@H](C)NC)CC[C@H]4[C@@H]3CC[C@H]2[C@H]1OC(C)=O` [SARCOVAGINE C], the IC50 against Acetylcholinesterase is 8.1 µM; at Cholinesterase, 0.4 µM; in the assay with Leishmania major, 1.5 µM. The zone of inhibition at 1000 µg/mL was 20 mm in the assay with Bacillus subtilis [1], 13.5 mm in the assay on Micrococcus luteus [2], 12 mm with Enterococcus faecalis [3] and 17.5 mm in the assay on Pseudomonas [4]. Also, the MIC came to 64.3 µM (≈ 30.4 µg/mL) with Bacillus subtilis [5], 64.3 µM (≈ 30.4 µg/mL) in the assay on Micrococcus luteus [6] and 32.1 µM (≈ 15.2 µg/mL) with Pseudomonas [7].

The compound `CN[C@@H](C)[C@H]1CC[C@H]2[C@@H]3CC[C@H]4[C@@H](OC(C)=O)[C@@H](NC(=O)C=C(C)C)CC[C@]4(C)[C@H]3CC[C@]12C` [VAGENINE A] showed a half-inhibitory concentration (IC50) in the assay on Leishmania major of 3.3 µM. Also, the zone of inhibition at 1000 µg/mL in the assay with Bacillus subtilis [1] was 17 mm; in the assay on Enterococcus faecalis [3], 10 mm; with Pseudomonas [4], 13.5 mm. Besides, the result in the assay with Micrococcus luteus [2] was inactive. Besides, the minimal inhibitory concentration (MIC) with Bacillus subtilis [5] and in the assay with Pseudomonas [7] was 64.3 µM (≈ 30.4 µg/mL) throughout.
